Reference: the array DNA melting data of Ke et al. (doi:10.1101/2024.01.08.574731)

Assays:
[1] = folding enthalpy; higher = less favourable; fluorescence melt of hairpins on a sequencing array, two-state fit; details: sodium 0.088 M
Method in brief: (§1)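 Cy3 signals were normalised both to pre-quench Cy3 and to control constructs. They came from library hairpins carrying annealed Cy3 and quencher oligos on a sequenced MiSeq flow cell, imaged in 50 mM Na-HEPES pH 8.0, 25 mM NaCl, in 2.5 °C steps up to 60 °C. Bootstrapped two-state fits gave melting temperature and folding enthalpy, and four replicates were combined by inverse variance. Fitted temperatures were then raised by 9.35 °C to match UV melts.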

[2] = melting temperature; fluorescence melt of hairpins on a sequencing array, two-state fit, raised by 9.35 °C to match UV melts; details: sodium 0.088 M
Method in brief: as §1

Row | Sequence | folding enthalpy [1] [kcal/mol] | Tm [2] [°C]
1 | GGGGTTGGAAACAGTCCC (((..((....))..))) | -24.5 | 36
2 | GGGGTTGGAAACGACCCC (((((.(....).))))) | -49.1 | 57.8
3 | GGGTAACGAAAGTTGCCC (((.(((....))).))) | -49.4 | 59.6
4 | GGGTAAGCGAAAGCTCCC (((..(((....)))))) | -20.6 | 47.8
5 | GGGTACGAAAGTAACCC ((((((....))).))) | -26.9 | 54.3
6 | GGGTACGAAAGTAACCCC ((((((....)))..))) | -21.9 | 54.2
7 | GGGTACGAAAGTACTCCC ((((((....)))..))) | -13.4 | 45.6
8 | GGGTACGAAAGTATGCCC ((((((....)))..))) | -16 | 37.3
9 | GGGTACGGAAACATACCC (((((.(....).))))) | -33.1 | 40.2
10 | GGGTACGGAAACGCACCC ((((.((....)).)))) | -49.4 | 52.3
11 | GGGTAGACGAAAGTCCCC (((..(((....)))))) | -18.6 | 46.5
12 | GGGTAGGGAAACCTATCC ((.((((....)))).)) | -29.7 | 46.6
13 | GGGTAGTCGAAAGACCCC (((..(((....)))))) | -20.5 | 45.4
14 | GGGTATCCGAAAGGACCC (((..(((....)))))) | -18.6 | 43.9
15 | GGGTATGGAAACACACCC ((((.((....)).)))) | -29.8 | 42.8
16 | GGGTCACGAAAGTGCCCC (((.(((....))).))) | -27.4 | 63
17 | GGGTCAGGAAACTGACTC (.(((((....))))).) | -30.7 | 51.8
18 | GGGTCATCGAAAGATCCC (((..(((....)))))) | -20.3 | 34.5
19 | GGGTCCCCGAAAGGGCCC (((..(((....)))))) | -23.1 | 56
20 | GGGTCCGAAAGGATCCC ((((((....))).))) | -31.5 | 60.1
21 | GGGTCCGGAAACAGACCC (((((.(....).))))) | -44.5 | 49.5
22 | GGGTCCGGAAACGGGTCC ((..(((....)))..)) | -27.6 | 50.1
23 | GGGTCGGCGAAAGCCCCC (((..(((....)))))) | -13.9 | 46.1

Row | Sequence | folding enthalpy [1] [kcal/mol] | Tm [2] [°C]
24 | GGGTCGGGAAACCAACCC ((((.((....)).)))) | -35.2 | 47.1
25 | GGGTCGGGAAACTGACCC (((((.(....).))))) | -51.9 | 57.5
26 | GGGTCGTCGAAAGACCCC (((..(((....)))))) | -21.6 | 52.6
27 | GGGTCTGCGAAAGCACCC (((..(((....)))))) | -17.5 | 44.2
28 | GGGTCTGGAAACAGGTCC ((..(((....)))..)) | -27.8 | 39.9
29 | GGGTCTGGAAACGGACTC (.(((.(....).))).) | -28.3 | 37.5
30 | GGGTGACCGAAAGGTCCC (((..(((....)))))) | -12.5 | 51.6
31 | GGGTGAGAAATCACCC ((((((....)))))) | -37.1 | 61.6
32 | GGGTGAGGAAACCCACCC (((((.(....).))))) | -50.9 | 51.7
33 | GGGTGAGGAAACTTGCCC (((..((....))..))) | -22.9 | 43.5
34 | GGGTGCACGAAAGTGCCC (((..(((....)))))) | -12.9 | 52.6
35 | GGGTGCCGAAAGGCTCCC (((.(((....))).))) | -20.6 | 69.1
36 | GGGTGCGAAAGCAGACCC ((((((....)))..))) | -20.4 | 54.7
37 | GGGTGCGAAAGCAGTCCC ((((((....)))..))) | -14.6 | 50.5
38 | GGGTGCGCGAAAGCGCCC (((..(((....)))))) | -10.8 | 55.5
39 | GGGTGCGGAAACGCATCC ((.((((....)))).)) | -29.8 | 64.7
40 | GGGTGGAAACACCC (((((....))))) | -28.2 | 63.5
41 | GGGTGGGGAAACCTACCC ((((.((....)).)))) | -41.4 | 54.5
42 | GGGTGGGGAAACTCACCC (((((.(....).))))) | -49.8 | 55.4
43 | GGGTGGGGAAACTCGCCC (((.(.(....).).))) | -30.9 | 47.6
44 | GGGTGGTCGAAAGACCCC (((..(((....)))))) | -15.8 | 53.4
45 | GGGTGTGGAAACACGCTC (.(.(((....))).).) | -17.8 | 56.7
46 | GGGTGTGGAAACGCACTC (.(((.(....).))).) | -24 | 47.9

Row | Sequence | folding enthalpy [1] [kcal/mol] | Tm [2] [°C]
47 | GGGTGTTCGAAAGAACCC (((..(((....)))))) | -16.7 | 52
48 | GGGTTAACGAAAGTTCCC (((..(((....)))))) | -21.2 | 37.4
49 | GGGTTAGAAATAACCC ((((((....)))))) | -36.4 | 53.1
50 | GGGTTAGCGAAAGCTCCC (((..(((....)))))) | -23.7 | 41.8
51 | GGGTTAGGAAACTAACCC (((((((....))))))) | -47.6 | 61.3
52 | GGGTTAGGAAACTGACTC (.((.((....)).)).) | -12.3 | 27.7
53 | GGGTTCACGAAAGTGCCC (((..(((....)))))) | -19.6 | 41.2
54 | GGGTTCCGAAAGGATCCC (((.(((....))).))) | -42.1 | 55.9
55 | GGGTTCGAAAGAACACCC ((((((....)))..))) | -11.8 | 55.1
56 | GGGTTCGAAAGAACCCCC ((((((....)))..))) | -9.24 | 68.2
57 | GGGTTCGAAAGAATCCCC ((((((....)))..))) | -15.9 | 50.6
58 | GGGTTCGAAAGAATGCCC ((((((....)))..))) | -21.1 | 35.3
59 | GGGTTCGAAAGAATTCCC ((((((....)))..))) | -20.4 | 33.8
60 | GGGTTCGGAAACGAGTCC ((..(((....)))..)) | -25.4 | 37.7
61 | GGGTTCGGAAACGGATCC ((.(.((....)).).)) | -27.2 | 40.2
62 | GGGTTCTCGAAAGAGCCC (((..(((....)))))) | -26.5 | 48.1
63 | GGGTTGCCGAAAGGCCCC (((..(((....)))))) | -14.5 | 48.4
64 | GGGTTGGGAAACCGACCC ((((.((....)).)))) | -45.4 | 58.4
65 | GGGTTGGGAAACTAACCC (((((.(....).))))) | -40.6 | 50.6
66 | GGGTTGTCGAAAGACCCC (((..(((....)))))) | -20.5 | 42.7
67 | GGGTTTCGAAAGAAGCCC (((.(((....))).))) | -44.4 | 57.1
68 | GGGTTTGGAAACGAATCC ((.((.(....).)).)) | -25.1 | 34.6
69 | GGTAAACGAAAGTTACC (((.(((....)))))) | -25.6 | 46

Row | Sequence | folding enthalpy [1] [kcal/mol] | Tm [2] [°C]
70 | GGTAAAGGAAACTTTATC (.(((((....))))).) | -18.7 | 30.5
71 | GGTAACCGAAAGGTACC (((.(((....)))))) | -19.4 | 51.1
72 | GGTAACGAAAGTTAAACC ((((((....)))..))) | -16.1 | 32.3
73 | GGTAACGAAAGTTGGACC ((((((....)))..))) | -15.5 | 26.8
74 | GGTAAGTCGAAAGACACC (((..(((....)))))) | -17.9 | 37.3
75 | GGTAATGGAAACATCACC (((.(((....))).))) | -18.2 | 30.7
76 | GGTAATGGAAACATTATC (.(((((....))))).) | -26.8 | 35.7
77 | GGTAATGGAAACGTTACC (((((.(....).))))) | -40.4 | 45
78 | GGTACAGAAATGTACC ((((((....)))))) | -38 | 53
79 | GGTACAGCGAAAGCTACC (((..(((....)))))) | -16.4 | 38.1
80 | GGTACAGGAAACTGCACC (((.(((....))).))) | -32.5 | 44.2
81 | GGTACCCCGAAAGGGACC (((..(((....)))))) | -19.8 | 46.7
82 | GGTACCGAAAGGTCACC ((((((....))).))) | -17.7 | 46.8
83 | GGTACCGAAAGGTCCACC ((((((....)))..))) | -13.3 | 41.3
84 | GGTACCGAAAGGTCGACC ((((((....)))..))) | -13.6 | 36.5
85 | GGTACCGAAAGGTCTACC ((((((....)))..))) | -15 | 33.9
86 | GGTACCGAAAGGTGACC ((((((....))).))) | -21.5 | 48.4
87 | GGTACCGAAAGGTGGACC ((((((....)))..))) | -17 | 37.8
88 | GGTACCGGAAACGGTACC (((((((....))))))) | -30.5 | 69
89 | GGTACGCCGAAAGGCACC (((..(((....)))))) | -8.21 | 32
90 | GGTACGCGAAAGCGCACC (((.(((....))).))) | -28.6 | 57.6
91 | GGTACGGAAACGTACC ((((((....)))))) | -37.8 | 65.8
